Sampled rows, rich in hits. Any-hit rate of the full collection: about 3.5%.
MrgX1 ag = human MrgX1 receptor agonism, primary screen | MrgX1-HEK293 cells, Fluo-4 calcium fluorescence, agonist mode; active compounds read high | B-score at 10 µM | 310,000 tested, 0.44% active | AID 588627;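 active = calcium response B-score plate-corrected fluorescence ratio at least 3 library SD, with starting fluorescence B-score inside 5 SD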
Target sequence (Q96LB2 whole entry, looked up): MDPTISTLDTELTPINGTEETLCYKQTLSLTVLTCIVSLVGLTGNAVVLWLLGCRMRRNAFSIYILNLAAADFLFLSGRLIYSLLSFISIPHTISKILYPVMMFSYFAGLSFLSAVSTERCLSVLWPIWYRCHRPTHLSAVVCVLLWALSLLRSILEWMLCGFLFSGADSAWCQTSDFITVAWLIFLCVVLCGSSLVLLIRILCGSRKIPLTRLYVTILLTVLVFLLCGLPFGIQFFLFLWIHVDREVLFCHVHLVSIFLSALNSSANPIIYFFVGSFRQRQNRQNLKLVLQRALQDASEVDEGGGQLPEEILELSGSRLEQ
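Material: MrgX1-expressing HEK293 cells / Dosing: compound as first of three additions / Incubation: overnight seeding, then 1 h dark dye loading / Signal: Fluo-4 NW calcium fluorescence / Evaluation: B-scored fluorescence response ratio / Benchmarks: positive and negative control wells on each plate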
MrgX1 antagonist = antagonists of human MrgX1 receptor; Q96LB2; MRGX1-HEK293 calcium flux, Fluo-4, BAM8-22 antagonism; active compounds read low; B-score at 10 µM; 310,000 tested, 1.3% active; AID 588676;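 active = calcium-response B-score plate-corrected more than 3 library SD below zero, starting fluorescence within 5 deviations, no agonist response on first addition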;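 note: peak minus trough fluorescence over baseline after final BAM8-22 challenge near maximal dose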
RGS4 block = human RGS4 inhibition. HEK293 M3R/RGS4 inducible, Fluo-4 calcium flux; active compounds read high; triggered by carbachol at its EC20. AID 463165. B-score at 10 µM. 310,000 tested, 0.45% active;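 active = B-score, a plate-corrected calcium signal, over three deviations above library mean, with baseline fluorescence within five deviations of library mean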;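 note: RGS4 expression induced by doxycycline in cells with stable M3 receptor; B-score is computed from the integrated fluorescence ratio over baseline after carbachol; higher B-score means a larger calcium signal and so more RGS4 inhibition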
Target sequence (P49798 whole entry, looked up): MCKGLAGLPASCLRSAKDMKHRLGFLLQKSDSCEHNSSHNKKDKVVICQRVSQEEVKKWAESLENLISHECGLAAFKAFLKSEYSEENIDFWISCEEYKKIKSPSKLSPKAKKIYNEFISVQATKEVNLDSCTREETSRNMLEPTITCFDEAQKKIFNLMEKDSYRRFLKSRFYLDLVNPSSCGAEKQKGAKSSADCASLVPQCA
MrgX1 allo act = human MrgX1 positive allosteric modulation, primary screen; MrgX1-HEK293, Fluo-4 calcium flux, FDSS; active compounds read high; 310,000 tested, 0.63% active; B-score at 10 µM; Q96LB2; AID 588675;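 active = plate-corrected calcium response at least 3 library SD above typical, normal starting fluorescence, not activating the receptor alone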;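 note: compound read alongside a low EC10 to EC30 dose of BAM8-22 agonist; peak minus trough fluorescence over baseline measured at the second addition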
RGS4 pot = RGS4 potentiation or activation; HEK293 M3R/inducible RGS4, carbachol calcium flux Fluo4; active compounds read low; B-score at 10 µM; 310,000 tested, 0.92% active; AID 463111;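 active = B-score of the integrated calcium signal more than 4 SD below the library mean, with starting fluorescence not abnormally high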;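 note: negative B-score means reduced calcium response which marks RGS4 activation or potentiation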
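Test system: HEK293 cells with stable M3R and inducible RGS4; also added: carbachol at ECmax as muscarinic agonist stimulus; schedule: dye loading 30 min 37 °C, buffer rest 30 min RT; technique: kinetic calcium fluorescence imaging with Fluo4-AM dye, 2 µM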
MrgX1 ant reconf = reconfirmed antagonist of human MrgX1 receptor signaling; shares compounds with MrgX1 antagonist; MrgX1-HEK293, BAM8-22 calcium flux, Fluo-4; active compounds read low; remaining BAM8-22 calcium response % of control (active compounds read low), % at 10 µM; 2,300 tested, 19% active;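 active = remaining agonist calcium response no higher than 100% minus 3 SD of agonist-only control wells, with starting fluorescence near control levels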;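 note: agonist BAM8-22 given at a near maximal EC90 to ECmax level; peak minus minimum fluorescence divided by baseline after agonist addition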
HEK293 Ca flux = counter-screen for MrgX1 antagonists: effect in parental HEK293 cells; 4,000 tested, 2% active; fluorescence ratio F(max-min)/F0 at 10 µM; Fluo-4 calcium fluorescence, FDSS; AID 624111; shares compounds with MrgX1 antagonist;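 active = duplicate-averaged calcium fluorescence ratio at least three times the standard deviation of buffer wells, a nonspecific response in parental cells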
HEK293 Ca counter = counter-screen for MrgX1 allosteric activators: effect in parental HEK293 cells | 4,000 tested, 0.4% active | shares compounds with MrgX1 antagonist | parental HEK293 calcium flux, Fluo-4 fluorescence ratio; active compounds read high | fluorescence ratio F(max-min)/F0 at 10 µM;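 active = calcium fluorescence ratio, averaged over duplicates, at least 3 SD of the buffer-well ratio, meaning a nonspecific response in receptor-free cells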;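 note: untransfected parental HEK293 lacking MrgX1 used as counterscreen for MrgX1 allosteric activators; fluorescence change taken during the second addition on a kinetic imager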
HEK293 Ca cntr2 = counter-screen for MrgX1 activators: effect in parental HEK293 cells; fluorescence ratio F(max-min)/F0 at 10 µM; Fluo-4 calcium fluorescence (FDSS); active compounds read high; shares compounds with MrgX1 antagonist; AID 624115; 4,000 tested, 8.7% active;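 active = calcium fluorescence ratio at least three times the spread of buffer wells, meaning a non-specific response in parental cells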
Starred values were filed as active, the others as inactive; i = inactive; . = no result given.

SMILES	MrgX1 ag	MrgX1 antagonist	RGS4 block	MrgX1 allo act	RGS4 pot	MrgX1 ant reconf	HEK293 Ca flux	HEK293 Ca counter	HEK293 Ca cntr2
CCN(CC(=O)Nc1ccc2c(c1)OCCO2)c1nc(-c2cccnc2)nc2ccccc12	i	-11*	i	i	i	i	i	i	i
Clc1ccc(OCCCN2CCCC2)cc1Cl	i	i	i	i	i	.	.	.	.
Cc1cc(C)c(C#N)c(SCC(=O)Nc2ccc3c(c2)OCO3)n1	i	-6.9*	i	i	i	i	i	i	i
Cc1ccc2nc(NC(=O)c3cccs3)sc2c1	i	i	.	i	.	.	.	.	.
COc1ccc(-c2csc(NC(=O)C3CCN(c4ncnc5sc(C)c(C)c45)CC3)n2)cc1OC	i	-6*	i	i	i	79%*	i	i	i
Cc1cc(NC(=O)CCC(=O)N(c2ccccc2)C(C(=O)NC2CCCC2)c2ccccc2C)no1 (stereo unspecified)	i	i	i	i	i	.	.	.	.
COc1cc(-c2nnn(CC#N)n2)ccc1OCc1ccccc1	i	-4.7*	i	i	i	i	i	i	i
Cc1ccccc1Cc1c(C)nc2c(C(=O)NCc3ccc4c(c3)OCO4)cnn2c1C	i	-4.8*	i	i	i	i	i	i	i
O=C(CSc1nnc(CN2CCCCCC2=O)n1-c1ccccn1)NCC(F)(F)F	i	-4.6*	i	i	i	i	i	i	i
CC1(C)CC(=O)C(C=Nc2cccnc2)=C(O)C1	i	-4.6*	i	i	i	i	i	i	i
Cc1nn(C)c(C(=O)Nc2cccc(Nc3ccccc3)c2)c1[N+](=O)[O-]	i	i	i	i	i	.	.	.	.
CC(=O)c1cccc(S(=O)(=O)NC2CC2)c1	i	-6.8*	i	i	i	i	i	i	i
Cc1ccc(CNC(=O)C2CCC(=O)N(Cc3cccc(C(F)(F)F)c3)C2)o1 (stereo unspecified)	i	i	i	i	i	.	.	.	.
Cc1ccc(Nc2c3c(nc4ncnn24)CCC3)cc1	i	-7.2*	i	i	i	i	i	i	i
COc1ccc(C(=O)CC(=O)C(=O)Nc2ccc(OC)c(Cl)c2)cc1	i	-5.1*	i	i	i	i	i	i	i
Cc1ccc(C)c(-n2c(SCC(=O)Nc3nonc3C)nnc2-c2ccoc2C)c1	i	-5.4*	i	i	i	83%*	i	i	i
CC(=O)N1CC(C)Oc2ccc(S(=O)(=O)Nc3ccc(Cl)cn3)cc21 (stereo unspecified)	i	i	i	i	i	.	.	.	.
OC1CCN(c2c3c(nc4cc(-c5cccc(F)c5)nn24)CCCC3)CC1	i	i	i	i	i	.	.	.	.
CCN(CC(=O)Nc1ccc(N2CCOCC2)cc1)C(=O)c1ccc(C#N)cc1	i	i	i	i	i	.	.	.	.
CCOC(=O)CNC(=O)CSc1ccc(-c2nc3ccccc3[nH]2)cn1	i	-4.8*	i	i	i	i	i	i	i
CCSc1nnc(NC(=O)COc2ccccc2)s1	i	i	i	i	i	.	.	.	.
C[C@H](NC(=O)c1ccccc1Cl)C(=O)Nc1ccccc1F	i	i	i	i	i	.	.	.	.
COCCN(C(=O)CCC(=O)Nc1cc(C)on1)C(C(=O)NC(C)(C)C)c1cccc(OC)c1OC (stereo unspecified)	i	i	i	i	i	.	.	.	.
COc1ccc(C(=O)N2CCN(Cc3nc(CC4CC4)no3)CC2)cc1	i	i	i	i	i	.	.	.	.
N=C1SC(CC(=O)Nc2ccccc2[N+](=O)[O-])C(=O)N1c1ccccc1 (stereo unspecified)	i	i	i	i	i	.	.	.	.
SMILES	MrgX1 ag	MrgX1 antagonist	RGS4 block	MrgX1 allo act	RGS4 pot	MrgX1 ant reconf	HEK293 Ca flux	HEK293 Ca counter	HEK293 Ca cntr2
Cc1cccc(N2CCN(C(=O)Cc3cn(C)c4ccccc34)CC2)c1C	i	-4.7*	i	i	i	81%*	i	i	i
O=C(/C=C/c1cccc([N+](=O)[O-])c1)Nc1ccc(NC(=O)c2cccs2)cc1	i	i	i	i	i	.	.	.	.
Cc1ccc(C)c(NC(=O)C(=O)NCC2CCCN2S(=O)(=O)c2cccs2)c1 (stereo unspecified)	i	i	i	i	i	.	.	.	.
CC1(C)CC(=O)N(CC(=O)O)c2ccccc2S1	i	-4.5*	i	i	i	i	i	i	i
Cc1cccc(-n2ncc3c2CCCC3NC(=O)C2CCOCC2)c1C (stereo unspecified)	i	-5.2*	i	i	i	74%*	i	i	i
Nc1ccccc1Sc1ccc(C(=O)c2ccccc2C(=O)O)cc1[N+](=O)[O-]	i	i	i	i	i	.	.	.	.
COc1ccc(S(=O)(=O)N2CCOC2CNC(=O)C(=O)NCCCN2CCOCC2)cc1 (stereo unspecified)	i	i	i	i	i	.	.	.	.
CCOC(=O)C1CCN(C(=O)c2ccc3c(Cl)c4c(nc3c2)CCCC4)CC1	i	i	i	i	i	.	.	.	.
Cc1nn(-c2ccccc2)c2nc(-c3ccncc3)cc(C(=O)NCc3ccco3)c12	i	-5.9*	i	i	i	i	i	i	i
O=C(NCN1C(=O)C2C3C=CC(C3)C2C1=O)Nc1nncs1 (stereo unspecified)	i	-4.6*	i	i	i	85%*	i	i	i
O=C1CC(NC2CCN(C(=O)c3cccc(F)c3)CC2)C(=O)N1 (stereo unspecified)	i	i	i	i	i	.	.	.	.
COc1ccc(Cl)cc1-n1c(C)ccc1C	i	-8.4*	i	i	i	i	i	i	i
CCc1ccc(CNc2ccc3c(c2)ncn3C(C)(C)C)cc1	i	i	i	i	i	.	.	.	.
C=CCN1C(=O)/C(=C/c2ccsc2)SC1=S	i	i	i	i	i	.	.	.	.
O=C(NCc1ccccc1)C12CC3CC(CC(C3)C1)C2	i	i	i	i	i	.	.	.	.
Cc1ccc2c(c1)cc(CN(Cc1ccc3c(c1)OCO3)S(=O)(=O)c1ccccc1)c1nnnn12	i	-4.5*	i	i	i	i	i	i	i

Screening results as filed in PubChem BioAssay.
